Measured values reported in ChEMBL document CHEMBL1130053, “Synthesis and biological evaluation of the enantiomers of the potent and selective A1-adenosine antagonist 1,3-dipropyl-8-[2-(5,6-epoxynorbonyl)]-xanthine” (J Med Chem, 1997).

Legend:
Rattus norvegicus [1] = assay: Sodium ion output (collected per 4 h) in Saline -Loaded Rats at 0.01 mg /kg intravenous dose; assay type: functional
Outline: (§1)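 Sprague-Dawley rats (250-350 g), 2 h equilibration, then tail-vein dosing (vehicle 50% saline/40% PEG/10% ethanol, 1.0 mL/kg). This was followed at once by 40 mL/kg saline po. Urine collected 4 h in metabolic cages, volume by weight, Na⁺/K⁺ by flame photometry. n = 6-7 per dose, mean ± SEM, 1-way ANOVA with Bonferroni test versus vehicle.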

Adenosine receptor A1 [2] = molecular target: T1, Adenosine receptor A1 (Homo sapiens, UniProt P30542); assay: Inhibition of binding to membranes from HEK293 cells expressing human Adenosine A1 receptor; assay type: cell membranes
T1 sequence (P30542 whole entry): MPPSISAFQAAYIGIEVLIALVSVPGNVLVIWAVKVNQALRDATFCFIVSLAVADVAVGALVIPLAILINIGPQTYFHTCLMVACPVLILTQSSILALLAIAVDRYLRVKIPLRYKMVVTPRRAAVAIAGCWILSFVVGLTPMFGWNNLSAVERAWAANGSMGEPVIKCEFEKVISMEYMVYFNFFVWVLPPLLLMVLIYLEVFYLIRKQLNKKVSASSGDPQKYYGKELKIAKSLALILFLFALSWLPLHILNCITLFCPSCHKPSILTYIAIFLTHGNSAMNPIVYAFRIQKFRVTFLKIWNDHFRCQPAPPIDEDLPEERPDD

Rattus norvegicus [3] = assay: Urine output (collected per 4 h) in Saline -Loaded Rats at 0.01 mg /kg intravenous dose; assay type: functional; outline: as §1
Adenosine receptor A1 [4] = molecular target: T2, Adenosine receptor A1 (Cavia porcellus, UniProt P47745); assay: Binding affinity for Adenosine A1 receptor from Guinea pig membranes
T2 sequence (P47745 whole entry): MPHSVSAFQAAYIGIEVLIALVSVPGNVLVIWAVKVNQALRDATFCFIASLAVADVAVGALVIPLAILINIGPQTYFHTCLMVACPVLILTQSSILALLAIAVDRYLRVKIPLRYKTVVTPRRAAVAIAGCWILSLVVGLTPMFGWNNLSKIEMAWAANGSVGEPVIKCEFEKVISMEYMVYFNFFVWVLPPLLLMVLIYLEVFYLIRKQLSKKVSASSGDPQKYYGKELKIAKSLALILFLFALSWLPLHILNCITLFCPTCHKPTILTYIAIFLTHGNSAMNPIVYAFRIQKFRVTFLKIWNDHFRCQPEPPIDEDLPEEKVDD

Rattus norvegicus [5] = assay: Sodium ion output (collected per 4 h) in Saline -Loaded Rats at 1.0 mg /kg intravenous dose; assay type: functional; outline: as §1
Rattus norvegicus [6] = assay: Potassium ion output (collected per 4 h) in Saline -Loaded Rats at 0.1 mg /kg intravenous dose; assay type: functional; outline: as §1
Rattus norvegicus [7] = assay: Potassium ion output (collected per 4 h) in Saline -Loaded Rats at 0.01 mg /kg intravenous dose; assay type: functional; outline: as §1
Adenosine A2 receptor = Adenosine A2 receptor (Rattus norvegicus, UniProt P29276+P30543); assay: Binding affinity for Adenosine A2 receptor from rat striatal membranes
Rattus norvegicus [8] = assay: Sodium ion output (collected per 4 h) in Saline -Loaded Rats at 0.1 mg /kg intravenous dose; assay type: functional; outline: as §1
Rattus norvegicus [9] = assay: Urine output (collected per 4 h) in Saline -Loaded Rats at 0.1 mg /kg intravenous dose; assay type: functional; outline: as §1
Adenosine receptor A1 [10] = molecular target: T3, Adenosine receptor A1 (Rattus norvegicus, UniProt P25099); assay: Binding affinity for Adenosine A1 receptor of rat forebrain
T3 sequence (P25099 whole entry): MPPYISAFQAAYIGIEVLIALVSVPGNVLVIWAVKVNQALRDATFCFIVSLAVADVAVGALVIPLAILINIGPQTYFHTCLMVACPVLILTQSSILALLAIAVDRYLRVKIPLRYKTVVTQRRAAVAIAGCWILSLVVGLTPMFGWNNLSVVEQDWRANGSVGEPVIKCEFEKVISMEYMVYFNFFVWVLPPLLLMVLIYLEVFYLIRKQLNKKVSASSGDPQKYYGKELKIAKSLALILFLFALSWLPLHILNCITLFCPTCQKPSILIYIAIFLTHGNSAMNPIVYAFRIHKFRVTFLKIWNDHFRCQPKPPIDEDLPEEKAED

Rattus norvegicus [11] = assay: Urine output (collected per 4 h) in Saline -Loaded Rats at 1.0 mg /kg intravenous dose; assay type: functional; outline: as §1
Rattus norvegicus [12] = assay: Potassium ion output (collected per 4 h) in Saline -Loaded Rats at 1.0 mg /kg intravenous dose; assay type: functional; outline: as §1

Ki (Adenosine receptor A1 [2]) [nM]	Ki (Adenosine receptor A1 [4]) [nM]	Ki (Adenosine A2 receptor) [nM]	Ki (Adenosine receptor A1 [10]) [nM]	SMILES	Na+ output (Rattus norvegicus [1]) [mmol/kg]	Urine output (Rattus norvegicus [3]) [mL/kg]	Na+ output (Rattus norvegicus [5]) [mmol/kg]	K+ output (Rattus norvegicus [6]) [mmol/kg]	K+ output (Rattus norvegicus [7]) [mmol/kg]	Na+ output (Rattus norvegicus [8]) [mmol/kg]	Urine output (Rattus norvegicus [9]) [mL/kg]	Urine output (Rattus norvegicus [11]) [mL/kg]	K+ output (Rattus norvegicus [12]) [mmol/kg]
0.82	3.15	309	1.43	CCCn1c(=O)c2nc(C3CC4CC3C3OC43)[nH]c2n(CCC)c1=O (stereo in doubt)	3.54	23.2	6.54	1.22	1.1	5.14	33	43.2	1.42
0.8	3.17	551	5.12	CCCn1c(=O)c2nc(C3CC4CC3C3OC43)[nH]c2n(CCC)c1=O (stereo in doubt; 8)	3.8	26.8	5.99	0.89	0.97	4.56	31.3	44.1	1.84
0.45	1.43	1250	0.67	CCCn1c(=O)c2nc(C3CC4CC3C3OC43)[nH]c2n(CCC)c1=O (stereo in doubt; 12)	3.02	21.7	5.86	1.34	0.75	5.29	35.1	37.1	1.09
–	–	510	–	CCCn1c(=O)c2nc(C34CC5CC(CC3C5)C4)[nH]c2n(CCC)c1=O [ROLOFYLLINE]	–	–	–	–	–	–	–	–	–
